Data reported in ChEMBL document CHEMBL1671628, “Cell density and cell aging as factors modulating antifungal resistance of Candida albicans biofilms” (2008).

Columns and labels:
Candida albicans [1] = experiment: Antifungal activity against 48 hrs cultures of 10^7 cells/ml Candida albicans ATCC 90028 planktonic cells by XTT reduction method; type: functional
In short: (§1)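 Age-matched planktonic cultures were grown from the same 1 × 10^7 cells/ml YNB + 100 mM glucose suspension under the biofilm conditions for 24 or 48 h. They were tested against twofold drug dilutions by XTT reduction (3 h at 37°C in the dark, A490 minus blank). MIC50 is 50% reduction vs drug-free control.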

Candida albicans [2] = experiment: Antifungal activity against 10^5 cells/ml wild-type Candida albicans BF-1 by EUCAST method; type: functional
In short: (§2)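 EUCAST AFST planktonic broth microdilution: RPMI 1640 plus 2% glucose, inoculum 0.5 × 10^5 to 2.5 × 10^5 cells/ml, twofold drug dilutions. Performed on three different occasions.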

Candida albicans [3] = experiment: Antifungal activity against 10^7 cells/ml Candida albicans ATCC 90028 planktonic cells by XTT reduction assay; type: functional
In short: (§3)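 High-density planktonic suspensions (10^7 or 10^8 cells/ml) added to serially double-diluted drugs as in the NCCLS setup, run in parallel in RPMI 1640 + 2% glucose and YNB + 100 mM glucose. Viability read by XTT (1 mg/ml) with menadione (0.4 mM stock, 5:1), 3 h dark at 37°C, A490 minus blank wells. MIC50 = lowest concentration giving 50% reduction versus drug-free control.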

Candida albicans [4] = experiment: Antifungal activity against 10^3 cells/ml Candida albicans ATCC 90028 by NCCLS method; type: functional
In short: (§4)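 Planktonic broth microdilution per NCCLS (CLSI): inoculum from 24-h SDA cultures adjusted to 0.5 McFarland at 520 nm, diluted in RPMI 1640 to about 0.5 × 10^3 to 2.5 × 10^3 cells/ml. Cells exposed to twofold drug dilutions, incubated 35°C for 48 h, then MIC read. Three separate occasions.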

Candida albicans [5] = experiment: Antifungal activity against 48 hrs cultures of 10^7 cells/ml biofilm-derived Candida albicans BF-1 planktonic cells hrs by XTT reduction method; type: functional
In short: (§5)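 Biofilms grown from 1 × 10^7 cells/ml (YNB + 100 mM glucose, 1.5 h adherence, 37°C, 75 rpm) for 24 or 48 h, washed, scraped and moved to wells of serially double-diluted drugs. Incubated with drug 24 or 48 h, then XTT–menadione read at 490 nm. MIC50 = 50% reduction versus drug-free control.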

Candida albicans [6] = experiment: Antifungal activity against 24 hrs cultures of 10^7 cells/ml Candida albicans SC5314 biofilms by XTT reduction assay; type: functional; settings: SC5314, 24 h
In short: (§6)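 Washed late-exponential cells at 1 × 10^7 cells/ml in YNB + 100 mM glucose were adhered 1.5 h at 37°C with shaking at 75 rpm, washed, then grown 24 or 48 h at 37°C, 75 rpm. Biofilms were washed and exposed 24 or 48 h at 37°C to twofold dilutions in RPMI + 2% glucose. Read by XTT at A490. MIC50 is 50% reduction vs drug-free control. Three experiments, four replicates.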

Candida albicans [7] = experiment: Antifungal activity against 48 hrs cultures of 10^8 cells/ml wild-type Candida albicans BF-1 biofilms by XTT reduction assay; settings: BF-1, 48 h
Candida albicans [8] = experiment: Antifungal activity against 10^5 cells/ml Candida albicans ATCC 90028 by EUCAST method; type: functional; in short: as §2
Candida albicans [9] = experiment: Antifungal activity against 48 hrs cultures of 10^8 cells/ml Candida albicans ATCC 90028 biofilms by XTT reduction assay; settings: ATCC 90028, 48 h
Candida albicans [10] = experiment: Antifungal activity against 10^3 cells/ml Candida albicans SC5314 by NCCLS method; type: functional; in short: as §4
Candida albicans [11] = experiment: Antifungal activity against 24 hrs cultures of 10^7 cells/ml Candida albicans ATCC 90028 planktonic cells by XTT reduction method; type: functional
In short: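 Standard 1 × 10^7 cells/ml suspension in YNB + 100 mM glucose propagated planktonically 24 h alongside age-matched biofilms, then exposed to twofold drug dilutions. Metabolic activity read by XTT–menadione reduction, 3 h dark, 37°C, A490 background-subtracted. MIC50 is the 50% reduction point versus drug-free control.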

Candida albicans [12] = experiment: Antifungal activity against 10^3 cells/ml wild-type Candida albicans BF-1 by NCCLS method; type: functional; in short: as §4
Candida albicans [13] = experiment: Antifungal activity against 24 hrs cultures of 10^7 cells/ml Candida albicans BF-1 planktonic cells by XTT reduction method; type: functional; in short: as §1
Candida albicans [14] = experiment: Antifungal activity against 24 hrs cultures of 10^7 cells/ml Candida albicans ATCC 90028 biofilms by XTT reduction method; type: functional; in short: as §6
Candida albicans [15] = experiment: Antifungal activity against 10^8 cells/ml Candida albicans SC5314 planktonic cells by XTT reduction assay; type: functional; in short: as §3
Candida albicans [16] = experiment: Antifungal activity against 10^8 cells/ml Candida albicans ATCC 90028 planktonic cells by XTT reduction assay; type: functional; in short: as §3
Candida albicans [17] = experiment: Antifungal activity against 10^7 cells/ml wild-type Candida albicans BF-1 planktonic cells by XTT reduction assay; type: functional; in short: as §3
Candida albicans [18] = experiment: Antifungal activity against 48 hrs cultures of 10^7 cells/ml Candida albicans BF-1 planktonic cells by XTT reduction method; type: functional; in short: as §1
Candida albicans [19] = experiment: Antifungal activity against 10^8 cells/ml wild-type Candida albicans BF-1 planktonic cells by XTT reduction assay; type: functional
In short: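 Planktonic suspensions at 1 × 10^8 cells/ml added to twofold serial drug dilutions in 96-well plates (NCCLS format). Run in parallel in RPMI 1640 + 2% glucose and YNB + 100 mM glucose. Readout by XTT reduction: XTT–menadione in PBS, 3 h at 37°C in the dark, A490 minus blank. MIC50 is 50% reduction vs drug-free control.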

Candida albicans [20] = experiment: Antifungal activity against 24 hrs cultures of 10^7 cells/ml Candida albicans ATCC 90028 biofilms by XTT reduction assay; type: functional; in short: as §6
Candida albicans [21] = experiment: Antifungal activity against 24 hrs cultures of 10^7 cells/ml Candida albicans BF-1 biofilms by XTT reduction method; type: functional; in short: as §6
Candida albicans [22] = experiment: Antifungal activity against 24 hrs cultures of 10^7 cells/ml biofilm-derived Candida albicans BF-1 planktonic cells hrs by XTT reduction method; type: functional
In short: (§7)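 Biofilms grown 24 or 48 h from 1 × 10^7 cells/ml were washed, scraped and transferred into plates of twofold serially diluted drugs. They were incubated 24 or 48 h. MIC was read by XTT reduction (3 h at 37°C in the dark, A490 minus blank) as 50% reduction vs drug-free control.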

Candida albicans [23] = experiment: Antifungal activity against 48 hrs cultures of 10^7 cells/ml biofilm-derived Candida albicans ATCC 90028 planktonic cells hrs by XTT reduction method; type: functional; in short: as §7
Candida albicans [24] = experiment: Ratio of MIC for 10^8 cells/ml wild-type Candida albicans BF-1 to MIC for 10^7 cells/ml wild-type Candida albicans BF-1 grown as planktonic cells; type: functional; in short: as §3
Candida albicans [25] = experiment: Antifungal activity against 24 hrs cultures of 10^7 cells/ml wild-type Candida albicans BF-1 biofilms by XTT reduction assay; type: functional; in short: as §6
Candida albicans [26] = experiment: Antifungal activity against 48 hrs cultures of 10^7 cells/ml Candida albicans ATCC 90028 biofilms by XTT reduction method; type: functional; in short: as §6
Candida albicans [27] = experiment: Antifungal activity against 48 hrs cultures of 10^7 cells/ml Candida albicans BF-1 biofilms by XTT reduction method; type: functional; in short: as §6
Candida albicans [28] = experiment: Antifungal activity against 24 hrs cultures of 10^7 cells/ml biofilm-derived Candida albicans ATCC 90028 planktonic cells hrs by XTT reduction method; type: functional; in short: as §5
Candida albicans [29] = experiment: Antifungal activity against 48 hrs cultures of 10^7 cells/ml Candida albicans ATCC 90028 biofilms by XTT reduction assay; type: functional; in short: as §6
Candida albicans [30] = experiment: Antifungal activity against 48 hrs cultures of 10^7 cells/ml wild-type Candida albicans BF-1 biofilms by XTT reduction assay; type: functional; in short: as §6

Nc1nc(=O)[nH]cc1F [FLUCYTOSINE]
6.5 µg/mL: MIC (Candida albicans [3]) | MIC (Candida albicans [17])
>1000: Ratio (Candida albicans [24])
0.8 µg/mL: MIC (Candida albicans [2]) | MIC (Candida albicans [4]) | MIC (Candida albicans [8]) | MIC (Candida albicans [10]) | MIC (Candida albicans [12])
> 420 µg/mL: MIC (Candida albicans [1]; ATCC 90028, 48 h) | MIC (Candida albicans [5]; BF-1, 48 h) | MIC (Candida albicans [6]) | MIC (Candida albicans [7]) | MIC (Candida albicans [9]) | MIC (Candida albicans [11]; ATCC 90028, 24 h) | MIC (Candida albicans [13]; BF-1, 24 h) | MIC (Candida albicans [14]; ATCC 90028, 24 h) | MIC (Candida albicans [15]) | MIC (Candida albicans [16]) | MIC (Candida albicans [18]; BF-1, 48 h) | MIC (Candida albicans [19]) | MIC (Candida albicans [20]; ATCC 90028, 24 h) | MIC (Candida albicans [21]; BF-1, 24 h) | MIC (Candida albicans [22]; BF-1, 24 h) | MIC (Candida albicans [23]; ATCC 90028, 48 h) | MIC (Candida albicans [25]; BF-1, 24 h) | MIC (Candida albicans [26]; ATCC 90028, 48 h) | MIC (Candida albicans [27]; BF-1, 48 h) | MIC (Candida albicans [28]; ATCC 90028, 24 h)

NYSTATIN
4 µg/mL: MIC (Candida albicans [13]) | MIC (Candida albicans [22])
8 µg/mL: MIC (Candida albicans [1]) | MIC (Candida albicans [16]) | MIC (Candida albicans [23])
2 µg/mL: MIC (Candida albicans [2]) | MIC (Candida albicans [3]) | MIC (Candida albicans [11]) | MIC (Candida albicans [12]) | MIC (Candida albicans [17]) | MIC (Candida albicans [28])
8: Ratio (Candida albicans [24])
32 µg/mL: MIC (Candida albicans [21]) | MIC (Candida albicans [30]) | MIC (Candida albicans [25]) | MIC (Candida albicans [27])
16 µg/mL: MIC (Candida albicans [5]) | MIC (Candida albicans [14]) | MIC (Candida albicans [29]) | MIC (Candida albicans [18]) | MIC (Candida albicans [19]) | MIC (Candida albicans [20]) | MIC (Candida albicans [26])
1 µg/mL: MIC (Candida albicans [4]) | MIC (Candida albicans [8])
